The source made the active and inactive calls. No cut-off for these calls is given here. A value given as a limit tells only on which side of the number the result lay.

Assay [1] addresses T1, DNA (cytosine-5)-methyltransferase 1 (Mus musculus, UniProt P13864). The assay can be described thus: Inhibition of N-terminal His6-tagged mouse DNMT1 (731 to 1602 residues) expressed in Escherichia coli BL21 (DE3) incubated for 15 mins before addition of [3H]-SAM and poly(dI-dC).poly(dI-dC) by liquid scintillation counting based radioactive methylation assay. The gist of the method:
(§1)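 Enzyme was preincubated with compound for 15 min at room temperature, then reacted for 60 min at 37°C. Products were filter-captured, washed and counted by scintillation. IC50 came from a nonlinear dose-response fit; single-point tests used 50 µM.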

The next assay concerns HCT-116. The assay can be described thus: Antiproliferative activity against human HCT116 cells assessed as inhibition of cell proliferation at 1.25 to 10 uM after 24 to 72 hrs by MTT assay. In kind it is functional, cell-based. The gist of the method:
(§2)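 HCT116 maintained in McCoy's 5A and Capan-1 in DMEM, each with 10% FBS, at 37°C under 5% CO2. Cells were exposed to a range of compound concentrations from DMSO stocks, with DMSO-matched controls. Viability was read by MTT absorbance at 490 nm, and percent proliferation was normalized to control cells.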

The next assay deals with CAPAN-1. The assay can be described thus: Antiproliferative activity against human Capan1 cells assessed as inhibition of cell proliferation at 1.25 to 10 uM after 24 to 72 hrs by MTT assay. In kind it is functional, cell-based. Summed up: as §2
Assay [2] can be described thus: Binding affinity to DNA (unknown origin) at 0.0625 to 0.5 mM by ethidium bromide dye based agarose gel electrophoresis method.
The target in assay [3] is DNA (cytosine-5)-methyltransferase 1 (Mus musculus) (UniProt P13864). The assay can be described thus: Inhibition of N-terminal His6-tagged mouse DNMT1 (731 to 1602 residues) at 200 uM expressed in Escherichia coli BL21 (DE3) incubated for 2 hrs using S-adenosylmethionine by ELISA. The gist of the method:
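Mouse DNMT1 was purified by HisTrap, SUMO-tag cleavage, heparin and gel filtration. 200 nM enzyme was incubated with 200 μM compound (1% DMSO) and AdoMet in DNMT assay buffer at 37°C for 2 h. Capture and detection antibodies were then applied, followed by developer for 10 min at room temperature. Absorbance was read at 450 nm, with AdoHcy as reference.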

Assay [4] shares this target. The assay can be described thus: Inhibition of N-terminal His6-tagged mouse DNMT1 (731 to 1602 residues) expressed in Escherichia coli BL21 (DE3) at 50 uM incubated for 15 mins before addition of [3H]-SAM and poly(dI-dC).poly(dI-dC) by liquid scintillation counting based radioactive methylation assay. The gist of the method: as §1
The target of assay [5] is DNA (cytosine-5)-methyltransferase 3A (Homo sapiens, UniProt Q9Y6K1). The assay can be described thus: Inhibition of DNMT3A (unknown origin) incubated for 15 mins before addition of [3H]-SAM and poly(dI-dC).poly(dI-dC) by liquid scintillation counting based radioactive methylation assay.
Sequence of DNA (cytosine-5)-methyltransferase 3A (Q9Y6K1 whole entry, looked up): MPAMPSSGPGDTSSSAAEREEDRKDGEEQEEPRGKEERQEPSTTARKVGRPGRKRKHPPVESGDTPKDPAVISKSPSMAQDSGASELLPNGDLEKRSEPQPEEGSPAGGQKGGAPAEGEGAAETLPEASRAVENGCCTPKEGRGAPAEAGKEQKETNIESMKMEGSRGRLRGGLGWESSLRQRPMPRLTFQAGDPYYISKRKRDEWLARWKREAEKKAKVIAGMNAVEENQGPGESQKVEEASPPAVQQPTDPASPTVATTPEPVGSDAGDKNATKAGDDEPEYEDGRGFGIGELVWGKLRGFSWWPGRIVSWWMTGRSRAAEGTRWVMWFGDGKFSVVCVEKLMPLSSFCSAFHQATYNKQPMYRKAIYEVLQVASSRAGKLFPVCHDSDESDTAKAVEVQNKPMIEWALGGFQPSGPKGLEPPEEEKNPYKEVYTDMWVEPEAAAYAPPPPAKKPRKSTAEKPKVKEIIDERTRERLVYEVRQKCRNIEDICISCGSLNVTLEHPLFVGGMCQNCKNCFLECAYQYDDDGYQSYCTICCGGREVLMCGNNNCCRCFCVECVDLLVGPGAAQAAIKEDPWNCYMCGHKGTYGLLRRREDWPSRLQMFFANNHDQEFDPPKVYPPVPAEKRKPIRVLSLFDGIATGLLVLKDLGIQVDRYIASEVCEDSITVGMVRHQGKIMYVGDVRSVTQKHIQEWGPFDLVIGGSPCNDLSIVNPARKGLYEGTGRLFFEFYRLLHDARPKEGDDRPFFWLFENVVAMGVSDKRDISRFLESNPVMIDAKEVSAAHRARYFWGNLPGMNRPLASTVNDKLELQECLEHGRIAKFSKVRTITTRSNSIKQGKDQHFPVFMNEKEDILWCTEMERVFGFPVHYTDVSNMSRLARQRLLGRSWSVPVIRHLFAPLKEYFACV
In assay [6] the target is DNA (cytosine-5)-methyltransferase 3B (Homo sapiens, UniProt Q9UBC3). The assay can be described thus: Inhibition of DNMT3B (unknown origin) incubated for 15 mins before addition of [3H]-SAM and poly(dI-dC).poly(dI-dC) by liquid scintillation counting based radioactive methylation assay.
For assay [7], the target named is T2, Histone-lysine N-methyltransferase EHMT2 (Homo sapiens, UniProt Q96KQ7).
T2 sequence (Q96KQ7 whole entry): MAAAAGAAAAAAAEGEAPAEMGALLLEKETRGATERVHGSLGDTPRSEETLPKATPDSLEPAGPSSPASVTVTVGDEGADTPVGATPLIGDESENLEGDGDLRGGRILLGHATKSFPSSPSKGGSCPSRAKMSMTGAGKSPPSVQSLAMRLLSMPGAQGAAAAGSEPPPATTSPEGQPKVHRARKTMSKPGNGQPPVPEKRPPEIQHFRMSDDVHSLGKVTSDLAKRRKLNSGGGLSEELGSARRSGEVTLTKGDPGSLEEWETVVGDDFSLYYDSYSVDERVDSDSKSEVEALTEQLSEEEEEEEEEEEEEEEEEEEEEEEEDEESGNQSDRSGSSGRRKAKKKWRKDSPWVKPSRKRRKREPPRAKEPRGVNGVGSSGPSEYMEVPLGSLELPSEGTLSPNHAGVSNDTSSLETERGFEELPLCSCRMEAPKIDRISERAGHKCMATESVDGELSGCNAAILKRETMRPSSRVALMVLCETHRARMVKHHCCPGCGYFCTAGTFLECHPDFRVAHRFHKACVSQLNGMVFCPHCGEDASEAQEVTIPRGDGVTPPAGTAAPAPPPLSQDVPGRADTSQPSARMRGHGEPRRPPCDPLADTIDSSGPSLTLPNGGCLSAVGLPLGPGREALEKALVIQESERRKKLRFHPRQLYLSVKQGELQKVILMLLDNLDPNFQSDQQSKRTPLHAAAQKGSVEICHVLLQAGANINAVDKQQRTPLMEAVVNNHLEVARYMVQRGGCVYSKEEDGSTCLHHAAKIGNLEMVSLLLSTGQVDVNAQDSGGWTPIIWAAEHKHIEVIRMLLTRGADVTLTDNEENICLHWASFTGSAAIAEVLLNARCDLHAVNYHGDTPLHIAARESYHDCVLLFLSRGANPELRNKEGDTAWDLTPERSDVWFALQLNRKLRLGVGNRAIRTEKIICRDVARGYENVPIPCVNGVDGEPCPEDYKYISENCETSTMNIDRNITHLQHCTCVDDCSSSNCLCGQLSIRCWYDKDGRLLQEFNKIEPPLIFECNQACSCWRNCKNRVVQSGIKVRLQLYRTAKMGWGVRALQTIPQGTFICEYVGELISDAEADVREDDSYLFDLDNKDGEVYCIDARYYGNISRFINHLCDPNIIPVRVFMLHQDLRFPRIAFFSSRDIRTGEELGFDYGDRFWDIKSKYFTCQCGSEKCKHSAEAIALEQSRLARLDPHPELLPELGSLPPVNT
The assay can be described thus: Inhibition of G9a (unknown origin) incubated for 15 mins before addition of biotinylated peptide H3 (1 to 21) and SAM by methylation assay. The gist of the method:
(§3)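 AlphaLISA assays were run in modified Tris pH 9.0 with 100 nM biotinylated H3(1-21) and SAM at Km: MLL1 2 nM enzyme with 2 μM SAM; SUV39H1 3 nM with 20 μM; SET7/9 0.2 nM with 0.22 μM; G9a 0.03 nM with 50 μM. Enzyme and compound were preincubated for 15 min, then reacted for 60 min at room temperature before the beads were added. IC50 came from a nonlinear dose-response fit.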

Assay [8] has as its target T3, Histone-lysine N-methyltransferase SUV39H1 (Homo sapiens, UniProt O43463).
T3 sequence (O43463 whole entry): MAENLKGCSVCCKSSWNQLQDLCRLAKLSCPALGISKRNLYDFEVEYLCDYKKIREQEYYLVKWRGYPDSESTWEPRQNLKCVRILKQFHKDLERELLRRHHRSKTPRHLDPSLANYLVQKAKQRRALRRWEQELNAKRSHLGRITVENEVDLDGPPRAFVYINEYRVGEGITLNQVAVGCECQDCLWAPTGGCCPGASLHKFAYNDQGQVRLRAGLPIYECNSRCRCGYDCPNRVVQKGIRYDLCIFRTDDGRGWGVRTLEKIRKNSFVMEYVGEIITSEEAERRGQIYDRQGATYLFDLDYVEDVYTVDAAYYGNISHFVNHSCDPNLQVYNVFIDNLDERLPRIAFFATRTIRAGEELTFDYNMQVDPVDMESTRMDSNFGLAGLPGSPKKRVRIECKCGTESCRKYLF
The assay can be described thus: Inhibition of SUV39H1 (unknown origin) incubated for 15 mins before addition of biotinylated peptide H3 (1 to 21) and SAM by methylation assay. Summed up:
as §3

Assay [9] deals with Histone-lysine N-methyltransferase 2A (Homo sapiens, UniProt Q03164). The assay can be described thus: Inhibition of MLL1 (unknown origin) incubated for 15 mins before addition of biotinylated peptide H3 (1 to 21) and SAM by methylation assay. The gist of the method:
as §3

Assay [10] concerns the target T4, Histone-lysine N-methyltransferase SETD7 (Homo sapiens, UniProt Q8WTS6).
T4 sequence (Q8WTS6 whole entry): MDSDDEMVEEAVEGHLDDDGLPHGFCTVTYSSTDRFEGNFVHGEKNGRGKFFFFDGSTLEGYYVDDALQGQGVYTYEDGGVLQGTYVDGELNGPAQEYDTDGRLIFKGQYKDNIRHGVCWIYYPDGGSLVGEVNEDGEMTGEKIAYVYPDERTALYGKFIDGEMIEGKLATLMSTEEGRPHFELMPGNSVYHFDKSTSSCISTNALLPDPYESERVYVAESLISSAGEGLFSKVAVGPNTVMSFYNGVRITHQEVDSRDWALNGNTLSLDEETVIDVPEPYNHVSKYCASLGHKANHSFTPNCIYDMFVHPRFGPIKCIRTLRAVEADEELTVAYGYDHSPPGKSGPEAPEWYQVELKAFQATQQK
The assay can be described thus: Inhibition of SET7/9 (unknown origin) incubated for 15 mins before addition of biotinylated peptide H3 (1 to 21) and SAM by methylation assay. Summed up: as §3

The target of assay [11] is DNA (cytosine-5)-methyltransferase 1 (Mus musculus) (UniProt P13864). The assay can be described thus: (§4) Binding affinity to N-terminal His6-tagged mouse DNMT1 (731 to 1602 residues) expressed in Escherichia coli BL21 (DE3) by SPR assay. Summed up:
(§5)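 Measured by SPR at 25°C. Purified mouse DNMT1 was amine-coupled to a CM5 chip in 10 mM sodium acetate pH 5.0 and equilibrated overnight in HBS-EP (10 mM HEPES pH 7.4, 150 mM NaCl, 3 mM EDTA, 0.05% P20, 0.1% DMSO). Serially diluted compounds were injected with 120 s contact and 120 s dissociation, and KD was derived by the instrument evaluation software.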

For assay [12], the target named is T1, DNA (cytosine-5)-methyltransferase 1. The assay is described as §4. The gist of the method:
as §5

Sequence of DNA (cytosine-5)-methyltransferase 1 (Mus musculus) (P13864 whole entry, the tested form may be a part): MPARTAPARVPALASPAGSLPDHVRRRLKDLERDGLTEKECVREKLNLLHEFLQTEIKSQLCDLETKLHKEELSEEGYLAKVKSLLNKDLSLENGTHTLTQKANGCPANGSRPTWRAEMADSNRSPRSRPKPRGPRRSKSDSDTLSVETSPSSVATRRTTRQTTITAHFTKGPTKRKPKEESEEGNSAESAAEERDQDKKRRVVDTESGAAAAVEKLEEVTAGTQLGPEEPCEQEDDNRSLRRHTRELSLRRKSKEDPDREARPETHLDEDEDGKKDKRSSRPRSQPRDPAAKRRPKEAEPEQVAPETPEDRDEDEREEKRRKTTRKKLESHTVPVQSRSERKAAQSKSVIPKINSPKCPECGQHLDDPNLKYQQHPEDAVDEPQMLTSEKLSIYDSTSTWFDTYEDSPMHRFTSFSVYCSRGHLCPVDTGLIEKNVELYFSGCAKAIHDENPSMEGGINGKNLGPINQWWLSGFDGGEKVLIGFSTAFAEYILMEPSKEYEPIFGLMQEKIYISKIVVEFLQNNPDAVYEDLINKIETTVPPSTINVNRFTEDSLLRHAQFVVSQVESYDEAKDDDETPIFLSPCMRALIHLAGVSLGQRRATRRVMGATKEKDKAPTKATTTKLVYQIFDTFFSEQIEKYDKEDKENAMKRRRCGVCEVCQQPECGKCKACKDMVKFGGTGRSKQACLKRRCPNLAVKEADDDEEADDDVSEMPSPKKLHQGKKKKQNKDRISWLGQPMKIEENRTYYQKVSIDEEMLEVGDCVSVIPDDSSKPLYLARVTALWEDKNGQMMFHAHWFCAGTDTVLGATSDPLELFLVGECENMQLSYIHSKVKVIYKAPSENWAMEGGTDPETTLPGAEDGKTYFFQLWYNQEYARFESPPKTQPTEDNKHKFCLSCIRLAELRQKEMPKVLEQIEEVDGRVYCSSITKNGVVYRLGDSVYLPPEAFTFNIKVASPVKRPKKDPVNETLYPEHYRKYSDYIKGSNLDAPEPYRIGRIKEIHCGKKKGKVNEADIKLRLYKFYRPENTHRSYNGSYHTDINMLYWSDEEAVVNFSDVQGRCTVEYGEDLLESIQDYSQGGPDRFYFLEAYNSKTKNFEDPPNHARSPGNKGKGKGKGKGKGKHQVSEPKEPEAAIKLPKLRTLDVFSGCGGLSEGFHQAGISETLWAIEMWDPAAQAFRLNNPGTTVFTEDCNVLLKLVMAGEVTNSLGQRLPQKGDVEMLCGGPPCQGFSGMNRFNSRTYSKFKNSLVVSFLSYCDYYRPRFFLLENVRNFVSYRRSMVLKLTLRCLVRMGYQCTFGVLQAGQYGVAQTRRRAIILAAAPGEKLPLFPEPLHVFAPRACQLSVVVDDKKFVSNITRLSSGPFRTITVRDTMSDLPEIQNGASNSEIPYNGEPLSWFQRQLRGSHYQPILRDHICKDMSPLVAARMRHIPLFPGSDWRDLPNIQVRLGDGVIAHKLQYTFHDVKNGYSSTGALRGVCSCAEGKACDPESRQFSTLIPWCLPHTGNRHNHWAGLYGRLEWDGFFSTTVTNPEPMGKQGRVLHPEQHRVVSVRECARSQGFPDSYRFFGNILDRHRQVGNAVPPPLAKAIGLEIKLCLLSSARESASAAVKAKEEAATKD
T1 sequence (P13864 whole entry, the tested form may be a part): as above

Turning to `O[C@H](CNCCc1c[nH]c2ccccc12)Cn1c2ccccc2c2ccccc21`, the IC50 in assay [1] turned out to be 7.3 µM. The inhibition entry in the assay on HCT-116 and in the assay with CAPAN-1 was “Active” throughout.

Turning to `O[C@@H](CNCCc1c[nH]c2ccccc12)Cn1c2ccccc2c2ccccc21`, the IC50 in [1] was 15.6 µM. Further, the inhibition result in the assay on HCT-116 and with CAPAN-1 was “Active” throughout.

For `CC(C)NC[C@@H](O)COC(Cn1c2ccccc2c2ccccc21)Cn1c2ccccc2c2ccccc21`, the IC50 in assay [1] was found to be 2.5 µM. The inhibition entry in the assay with HCT-116 and with CAPAN-1 was “Active” throughout.

Turning to `CC(C)NC[C@H](O)COC(Cn1c2ccccc2c2ccccc21)Cn1c2ccccc2c2ccccc21`, the IC50 in [1] was found to be 1.8 µM. In addition, the inhibition result with HCT-116 and in the assay on CAPAN-1 was “Active” each time.

For `COc1cccc2c1C(=O)c1c(O)c3c(c(O)c1C2=O)C[C@@](O)(C(=O)CO)C[C@@H]3O[C@H]1C[C@H](N)[C@H](O)[C@H](C)O1`, the result in [2] was Active.

In the case of `Cc1cc(Nc2ccc(NC(=O)c3ccc(Nc4ccnc5ccccc45)cc3)cc2)nc(N)n1`, the result in assay [2] was Active.

As to `Nc1ncnc2c1ncn2[C@@H]1O[C@H](CSCC[C@H](N)C(=O)O)[C@@H](O)[C@H]1O`, the inhibition entry in assay [3] was “Active”.

In the case of `CC1CCN(CC(O)Cn2c3ccccc3c3ccccc32)CC1` (racemic), the IC50 in assay [1] was 84.1 µM. In [4], the inhibition was 52.4%.

Consider `OC(CNCc1ccccc1)Cn1c2c(c3ccccc31)CCCC2` (racemic), for which, in [1], the IC50 is 80.9 µM. For the same compound, the inhibition in assay [4] was 62.9%.

With `OC(CNCCc1c[nH]c2ccccc12)Cn1c2ccccc2c2ccccc21` (racemic), the inhibition in assay [3] was more than 60%. For the same compound, the IC50 was 10.3 µM in [1]; more than 200 µM in assay [5]; more than 200 µM in assay [6]; more than 150 µM in [7]; more than 150 µM in assay [8]; more than 150 µM in [9]. The same compound gave an IC50 in [10] of more than 150 µM. The outcome in assay [2] was inactive. The Activity entry in assay [11] is “Dose-dependent effect”. The Kd in assay [12] worked out at 1.09 µM.

In the case of `OC(CNCCc1c[nH]c2ccccc12)Cn1c2ccc(Cl)cc2c2cc(Cl)ccc21` (racemic), in assay [1], the IC50 was 2.5 µM. In addition, the inhibition in assay [4] turned out to be 89.5%.

For `OC(CNCCc1ccccc1)Cn1c2ccccc2c2ccccc21` (racemic), in assay [1], the IC50 was found to be 20.7 µM. The inhibition in assay [4] came out at 73.9%.

With `COCCNCC(O)Cn1c2ccccc2c2ccccc21` (racemic), the IC50 in [1] was found to be 29.6 µM. In addition, the inhibition in assay [4] came out at 71%.

Consider `OCCNCC(O)Cn1c2ccc(Br)cc2c2cc(Br)ccc21` (racemic), for which the IC50 in [1] was 14.1 µM. Further, in assay [4], the inhibition was 99.7%.

Take `CCCN(CCC)CC(O)Cn1c2ccccc2c2ccccc21` (racemic): the inhibition in assay [4] is 5.5%.

As to `CNCC(O)Cn1c(C)c(C)c2ccccc21` (racemic), in [4], the inhibition amounted to 1.1%.

Turning to `COc1ccc(NCC(O)Cn2c3ccccc3c3ccccc32)cc1` (racemic), the inhibition in [4] turned out to be 0.6%.

For the compound `Cc1c(C)n(CC(O)CNC2CCCCC2)c2ccccc12` (racemic), the inhibition in [4] is 2.4%.

On to `OC(CN1CCOCC1)Cn1c2ccccc2c2ccccc21` (racemic), for which the inhibition in assay [4] is -5%.

As for `OC(CNC1CC1)Cn1c2ccccc2c2ccccc21` (racemic), the inhibition in assay [4] turned out to be 42.6%.

Regarding `OC(CNCC1CCCO1)Cn1c2ccccc2c2ccccc21` (racemic), the inhibition in assay [4] turned out to be 40.1%.

For `OC(CNCCOc1ccccc1)Cn1c2ccccc2c2ccccc21` (racemic), the inhibition in [4] amounted to 29.7%.

Consider `OCCCNCC(O)Cn1c2ccccc2c2ccccc21` (racemic), for which the inhibition in assay [4] was 42.5%.

The values are drawn from ChEMBL document CHEMBL3351464, “Identifying novel selective non-nucleoside DNA methyltransferase 1 inhibitors through docking-based virtual screening” (J Med Chem, 2014).
